Calls of active or inactive are those of the source. The calls are words filed in the database; no cut-off is given here.
How the values were obtained:
[1] = biological target: T1, Sphingomyelin phosphodiesterase 2 (Rattus norvegicus, UniProt Q9ET64); assay: Inhibition of nSMase in rat brain microsomal homogenate by micellar 14C-sphingomyelin assay
T1 sequence (Q9ET64 whole entry): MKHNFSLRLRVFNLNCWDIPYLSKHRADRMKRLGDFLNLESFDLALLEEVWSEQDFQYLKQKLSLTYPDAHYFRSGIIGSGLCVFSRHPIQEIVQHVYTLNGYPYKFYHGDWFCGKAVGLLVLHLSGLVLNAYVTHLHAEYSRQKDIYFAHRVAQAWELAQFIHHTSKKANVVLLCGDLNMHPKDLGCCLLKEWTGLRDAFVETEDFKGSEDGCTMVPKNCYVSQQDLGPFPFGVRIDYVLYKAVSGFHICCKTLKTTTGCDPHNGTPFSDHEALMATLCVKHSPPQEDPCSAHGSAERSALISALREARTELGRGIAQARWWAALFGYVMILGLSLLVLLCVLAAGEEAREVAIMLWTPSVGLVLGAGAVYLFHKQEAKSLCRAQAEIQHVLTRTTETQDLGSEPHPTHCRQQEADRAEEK

Rattus norvegicus = species: Rattus norvegicus; conditions: Brain, Microsomal
[2] = Inhibition of aSMase in rat brain microsomal homogenate by fluorescence assay
HEK293 = assay: Inhibition of dexamethasone-induced apoptosis in HEK293 cells assessed as decrease in DNA fragmentation at 1 to 2 uM after 7 hrs by ELISA; format: functional, cell-based; conditions: Homo sapiens
Summary of the method: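 HEK-293 cells in medium with BrdU labelling solution (10 µM final) were plated at about 0.5 × 10³ cells/well. After 16 h they were washed and re-fed, then given 10^-8 M dexamethasone plus inhibitor for 7 h. Supernatant went to an anti-BrdU ELISA (secondary antibody, TMB), with absorbance at 370 nm. Quintuplicate.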

SMILES	IC50 [1] [µM]	Km (Rattus norvegicus) [µM]	IC50 [2] [µM]	Activity (HEK293)
CCCCCCS(=O)(=O)OC[C@H]1OC(O)[C@H](OP(=O)(O)O)[C@@H](O)[C@@H]1OP(=O)(O)O (some centres not stated)	> 100	–	–	–
O=P(O)(O)OC[C@H]1OC[C@H](OP(=O)(O)O)C[C@@H]1OP(=O)(O)O	–	–	> 50	–
O=P(O)(O)OC[C@H]1OC(O)[C@H](OP(=O)(O)O)[C@@H](O)[C@@H]1OP(=O)(O)O (some centres not stated)	–	–	> 50	–
CCCCCCCCS(=O)(=O)OC[C@H]1OC(O)[C@H](OP(=O)(O)O)[C@@H](O)[C@@H]1OP(=O)(O)O (some centres not stated)	> 100	–	2.34	–
CCCCCCCCCCCCS(=O)(=O)OC[C@H]1OC(O)[C@H](OP(=O)(O)O)[C@@H](O)[C@@H]1OP(=O)(O)O (some centres not stated)	> 100	–	0.44	Active

Continued, in another order:

IC50 [1] [µM]	Km (Rattus norvegicus) [µM]	IC50 [2] [µM]	SMILES	Activity (HEK293)
> 100	0.53	–	CCCCCC/C=C\C=C/C/C=C\C/C=C\CCCC(=O)OC(COC(=O)CCCCCCCCCCCCCCCCC)COP(=O)(O)O[C@@H]1[C@H](O)[C@H](OP(=O)(O)O)[C@@H](O)[C@H](OP(=O)(O)O)[C@H]1O (some centres not stated)	–
> 100	–	39.6	CCS(=O)(=O)OC[C@H]1OC(O)[C@H](OP(=O)(O)O)[C@@H](O)[C@@H]1OP(=O)(O)O (some centres not stated)	–
